These results are taken from paper PMC4744243 (Oncogene, 2015).

One assay addresses PRC2^WT (Homo sapiens, UniProt Q15910). Type of assay: biochemical. The following applies: read-out: IC50 WT, [SAM] 1 µM.
A further assay concerns the target PRC2^Y111L (Homo sapiens, UniProt Q15910, Y111L). In kind it is biochemical. The following applies: for IC50: read-out: IC50 Y111L, [SAM] 1 µM; for IC50 Y111L: [SAM] 20 μM.
The target of a further assay is PRC2^Y641N/Y661D (Homo sapiens, UniProt Q15910, Y641N/Y661D). In kind it is biochemical. Conditions: for IC50: read-out: IC50 Y641N/Y6661D, [SAM] 20 μM.
PRC2^Y641N/Y661D, sequence (Q15910 whole entry Y641N/Y661D): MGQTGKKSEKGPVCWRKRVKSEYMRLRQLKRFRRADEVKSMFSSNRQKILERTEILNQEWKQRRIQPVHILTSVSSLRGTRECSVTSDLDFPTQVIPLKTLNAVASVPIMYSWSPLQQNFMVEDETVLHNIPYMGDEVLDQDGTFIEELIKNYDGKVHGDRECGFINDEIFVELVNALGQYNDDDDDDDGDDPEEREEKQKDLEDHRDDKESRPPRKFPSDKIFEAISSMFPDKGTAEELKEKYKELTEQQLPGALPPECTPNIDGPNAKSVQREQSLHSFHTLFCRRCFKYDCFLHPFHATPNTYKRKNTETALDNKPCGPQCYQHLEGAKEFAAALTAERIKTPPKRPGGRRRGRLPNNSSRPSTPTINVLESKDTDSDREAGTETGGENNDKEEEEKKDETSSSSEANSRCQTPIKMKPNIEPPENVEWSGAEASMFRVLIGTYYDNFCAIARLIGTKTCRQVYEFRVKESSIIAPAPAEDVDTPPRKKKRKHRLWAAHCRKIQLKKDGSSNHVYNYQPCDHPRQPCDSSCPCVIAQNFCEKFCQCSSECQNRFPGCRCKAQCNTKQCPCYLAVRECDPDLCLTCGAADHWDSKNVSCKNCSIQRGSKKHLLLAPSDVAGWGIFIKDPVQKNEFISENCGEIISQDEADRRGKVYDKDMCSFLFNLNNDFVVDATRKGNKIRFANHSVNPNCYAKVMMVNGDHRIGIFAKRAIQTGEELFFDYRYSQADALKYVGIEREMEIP
PRC2^Y641N/Y661D, sequence (O75530 whole entry partner): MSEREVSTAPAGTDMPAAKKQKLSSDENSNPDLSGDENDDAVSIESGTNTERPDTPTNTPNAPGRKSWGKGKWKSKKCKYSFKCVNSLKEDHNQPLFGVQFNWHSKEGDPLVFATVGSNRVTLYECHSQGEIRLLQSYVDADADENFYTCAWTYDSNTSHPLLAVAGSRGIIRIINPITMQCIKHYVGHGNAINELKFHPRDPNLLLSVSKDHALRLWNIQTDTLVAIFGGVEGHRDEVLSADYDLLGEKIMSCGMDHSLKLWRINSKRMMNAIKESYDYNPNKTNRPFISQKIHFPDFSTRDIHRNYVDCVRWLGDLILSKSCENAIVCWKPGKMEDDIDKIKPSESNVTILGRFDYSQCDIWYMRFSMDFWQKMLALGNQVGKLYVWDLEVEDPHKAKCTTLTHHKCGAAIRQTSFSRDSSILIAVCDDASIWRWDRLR
PRC2^Y641N/Y661D, sequence (Q15022 whole entry partner): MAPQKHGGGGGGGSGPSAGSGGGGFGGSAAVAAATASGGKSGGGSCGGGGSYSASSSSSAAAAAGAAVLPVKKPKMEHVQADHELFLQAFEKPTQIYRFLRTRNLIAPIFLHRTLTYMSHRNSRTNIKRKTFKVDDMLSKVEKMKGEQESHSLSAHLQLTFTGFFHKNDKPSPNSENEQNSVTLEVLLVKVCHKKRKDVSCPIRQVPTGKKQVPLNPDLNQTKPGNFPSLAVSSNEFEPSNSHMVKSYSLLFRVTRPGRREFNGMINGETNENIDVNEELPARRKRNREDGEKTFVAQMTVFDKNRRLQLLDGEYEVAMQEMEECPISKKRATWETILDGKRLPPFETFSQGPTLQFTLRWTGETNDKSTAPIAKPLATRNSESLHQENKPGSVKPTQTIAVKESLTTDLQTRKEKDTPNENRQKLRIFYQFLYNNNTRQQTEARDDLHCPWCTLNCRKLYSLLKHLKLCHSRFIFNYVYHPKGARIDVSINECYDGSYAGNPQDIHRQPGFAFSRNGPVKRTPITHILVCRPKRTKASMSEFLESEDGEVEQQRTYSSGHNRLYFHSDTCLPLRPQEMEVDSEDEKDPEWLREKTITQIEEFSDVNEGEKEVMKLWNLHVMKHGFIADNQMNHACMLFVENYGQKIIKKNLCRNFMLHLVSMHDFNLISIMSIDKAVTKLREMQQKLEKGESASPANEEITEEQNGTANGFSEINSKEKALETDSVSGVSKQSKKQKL
Assay [1] deals with K-P (KARPAS422-parental cells). In kind it is cell-based. The following applies: 10 μM for 6 days.
For assay [2], the system named is K-R2- and K-R10-derived cell clones. In kind it is cell-based. Conditions: four K-R2- and K-R10-derived clones; 6-day.
Assay [3] relates to H3K27Me3 peptides in K-P cells. The experiment in a line: Histone tail profiling by mass spectrometry. Type of assay: cell-based. The following applies: 2 or 10 µM, 3 days, vs DMSO control. The method, boiled down: (§1)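 Karpas422 parental cells were grown in RPMI-1640 with 10% FBS at 37 °C and 5% CO2. Histones were extracted from pellets of 5 × 10^6 cells with a histone purification kit. Free lysines were blocked by derivatization, and methylated H3 peptides were then analysed by high-resolution mass spectrometry.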

In assay [4] the test system is H3K4, K9, K36 and K79 methylation. The experiment in a line: Western blot and histone profiling of other H3 methylation marks. In kind it is cell-based. Conditions: 2 or 10 µM, 3 days. The method, boiled down:
as §1
Background: Immunoblotting shows a protein as a band on a membrane.

For assay [5], the system named is H3K27Me2 and Me3 in K-P cells. The assay is described as follows: Western blot of H3K27 methylation. The following applies: K-P cells treated with increasing doses. In kind it is cell-based.
The subject of another assay is EZH2 WT. The following applies: read-out: half-maximal inhibition (IC50); cited from earlier work.
The next assay has as its system EZH2 Y641 mutant. Conditions: read-out: half-maximal inhibition (IC50); cited from earlier work.
Assay [6] has as its system K-P (KARPAS422-parental cells). Conditions: 6-day, compared with EI1.
The subject of a further assay is tumor xenograft. The following applies: high-dose treatment; after cessation of the dosing; cited from earlier work.
The test system of a further assay is WSU-DLCL2 xenograft. The following applies: high-dose; 28-day treatment cycle; cited from earlier work.

Molecules are shown by their SMILES. Read-outs that look alike come from different tables or passages of the source. Bounds are passed on as bounds.

PRC2^Y111L, sequence (Q15910 whole entry Y111L): as the sequence (Q15910 whole entry Y641N/Y661D) above, with Y111L, N641Y, D661Y counted along it
PRC2^Y111L, sequence (O75530 whole entry partner): as the sequence (O75530 whole entry partner) above
PRC2^Y111L, sequence (Q15022 whole entry partner): as the sequence (Q15022 whole entry partner) above
PRC2^WT, sequence (Q15910 whole entry): as the sequence (Q15910 whole entry Y641N/Y661D) above, with N641Y, D661Y counted along it
PRC2^WT, sequence (O75530 whole entry partner): as the sequence (O75530 whole entry partner) above
PRC2^WT, sequence (Q15022 whole entry partner): as the sequence (Q15022 whole entry partner) above

Regarding `CCC(CC)n1ccc2c(C(=O)NCc3c(C)cc(C)[nH]c3=O)cc(C#N)cc21` [EI1], the IC50 on PRC2^WT (substrate H3K27Me0 peptide) is 20 nM; on PRC2^WT (substrate H3K27Me1 peptide), 9 nM; on PRC2^Y111L (substrate H3K27Me0 peptide) it was 3100 nM; on PRC2^Y111L (substrate H3K27Me1 peptide) it was 4200 nM; at PRC2^Y641N/Y661D (substrate H3K27Me1 peptide), greater than 25000 nM; on PRC2^Y641N/Y661D (substrate H3K27Me2 peptide), greater than 25000 nM. The IC50 with EZH2 WT and with EZH2 Y641 mutant was 10 to 20 nM throughout. The “IC50 Y111L” value at PRC2^Y111L (substrate H3K27Me0 peptide) and at PRC2^Y111L (substrate H3K27Me1 peptide) was “inactive” in each case. In addition, the “IC50 against PRC2^Y641N/Y661D, fold weaker compared with PRC2^Y641N” value against PRC2^Y641N/Y661D (1 μM SAM, both H3K27Me1 and Me2 substrates) is on record as greater than 300 fold. The “reduction of BrdU incorporation compared with DMSO control” value in assay [1] is greater than 90%. For the same compound, in assay [2], the “growth inhibition in cell proliferation assay” value was “refractory”. Also, the “decrease of K27Me3 methylated peptides” value in assay [3] was greater than 2 fold. Further, the “decrease in H3K4, K9, K36 and K79 methylation” value in assay [4] is on record as “no noticeable decrease”. Further, the “H3K27Me2 and Me3 levels (western blot)” value in assay [5] is “both H3K27Me2 and Me3 levels decreased”.
Regarding `CCN(c1cc(-c2ccc(CN3CCOCC3)cc2)cc(C(=O)NCc2c(C)cc(C)[nH]c2=O)c1C)C1CCOCC1` [EPZ-6438, reference compound], the “reduction of BrdU incorporation compared with DMSO control” value in [1] was greater than 90%. Also, the “growth inhibition in cell proliferation assay” value in [2] was “refractory”. Moreover, in [4], the “decrease in H3K4, K9, K36 and K79 methylation” value is “no noticeable decrease”. In addition, the “growth arrest (growth inhibition) in proliferation assay” value in assay [6] was “more potent in inducing growth arrest”. The “anti-tumor effect in tumor xenograft studies” value with tumor xenograft is reported as “complete tumor regression without tumor regrowth”. Further, the “anti-tumor effect in WSU-DLCL2 xenograft model” value in the assay with WSU-DLCL2 xenograft was “partial tumor regression”.
